Results on twelve compounds are retold here after ChEMBL document CHEMBL1130404, “Synthesis and evaluation of polycyclic pyrazolo[3,4-d]pyrimidines as PDE1 and PDE5 cGMP phosphodiesterase inhibitors” (J Med Chem, 1997).

For assay [1], the target named is cGMP-specific 3',5'-cyclic phosphodiesterase (Bos taurus, UniProt Q28156). Put plainly: Inhibition of phosphodiesterase 5 from bovine lung. The essentials: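 Purified bovine lung enzyme in 50 mM Tris-HCl (pH 7.5), 2 mM MgCl2, 0.1 mg/mL BSA with 1 μM [3H]cGMP as substrate, incubated 30 min at 30 °C. IC50 derived from percent inhibition plotted against log molar concentration; run in duplicate, mean of two reported.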

For assay [2], the target named is 3',5'-cyclic-nucleotide phosphodiesterase (Bos taurus, UniProt A0A3Q1M1E8). Briefly: Inhibition of Phosphodiesterase 3 from bovine heart. Put shortly:
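Enzymes purified from bovine heart (PDE3) or canine kidney (PDE4); 1 μM [3H]cAMP substrate, 50 mM Tris-HCl pH 7.5, 2 mM MgCl2, 0.1 mg/mL BSA, 30 min at 30 °C. IC50 taken from % inhibition vs log molar concentration; duplicates, mean reported.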

Another assay addresses Phosphodiesterase 1 (Bos taurus, UniProt Q01061+P14100). Put plainly: Inhibition of phosphodiesterases PDE1 from bovine aorta. The class given is protein assay. The essentials: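 Bovine aorta enzyme; 50 mM Tris-HCl pH 7.5, 2 mM MgCl2, 0.1 mg/mL BSA, 1 mM CaCl2, 0.1 μM calmodulin, 1 μM [3H]cGMP substrate; 30 min at 30 °C. IC50 read from % inhibition vs log molar concentration curve; duplicates, mean reported.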

Assay [3] relates to Rattus norvegicus. Put plainly: Antihypertensive activity in spontaneously hypertensive rats at 10 mg/kg administered orally. It counts as functional. To be noted: route oral. The essentials:
(§1)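 Spontaneously hypertensive rats dosed orally with aqueous solution or suspension in 0.4% methylcellulose vehicle. Value is peak change in mean arterial pressure relative to a vehicle-treated control group.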

In assay [4] the target is T1, cGMP-dependent 3',5'-cyclic phosphodiesterase (Bos taurus, UniProt P14099).
T1 sequence (P14099 whole entry): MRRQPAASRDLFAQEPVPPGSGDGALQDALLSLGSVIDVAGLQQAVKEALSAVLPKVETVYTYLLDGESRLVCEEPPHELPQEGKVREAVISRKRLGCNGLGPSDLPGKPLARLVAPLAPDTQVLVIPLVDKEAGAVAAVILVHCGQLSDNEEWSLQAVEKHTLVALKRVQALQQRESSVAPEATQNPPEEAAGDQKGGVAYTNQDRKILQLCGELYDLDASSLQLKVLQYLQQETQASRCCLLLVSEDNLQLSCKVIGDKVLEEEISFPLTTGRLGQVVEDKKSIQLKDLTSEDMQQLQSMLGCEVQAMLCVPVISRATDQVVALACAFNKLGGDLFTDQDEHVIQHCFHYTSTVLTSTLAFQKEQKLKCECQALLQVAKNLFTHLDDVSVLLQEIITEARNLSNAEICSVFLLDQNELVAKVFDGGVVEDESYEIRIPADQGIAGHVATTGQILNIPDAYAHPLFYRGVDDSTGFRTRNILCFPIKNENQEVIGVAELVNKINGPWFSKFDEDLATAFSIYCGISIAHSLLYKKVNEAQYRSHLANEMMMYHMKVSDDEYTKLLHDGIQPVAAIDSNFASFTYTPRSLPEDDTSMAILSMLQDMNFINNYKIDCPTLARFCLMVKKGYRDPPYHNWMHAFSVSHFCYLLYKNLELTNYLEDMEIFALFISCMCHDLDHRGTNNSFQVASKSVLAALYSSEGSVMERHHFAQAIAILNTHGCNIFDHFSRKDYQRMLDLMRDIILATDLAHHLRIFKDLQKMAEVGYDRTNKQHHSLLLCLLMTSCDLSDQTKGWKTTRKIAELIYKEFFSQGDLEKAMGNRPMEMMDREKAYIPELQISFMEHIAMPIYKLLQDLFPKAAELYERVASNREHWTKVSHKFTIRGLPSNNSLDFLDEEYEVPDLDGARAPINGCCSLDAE
Put plainly: Inhibition of Phosphodiesterase 2 from bovine adrenal cortex. The essentials: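 Recombinant bovine adrenal cortex enzyme; [3H]cAMP substrate in 50 mM Tris-HCl pH 7.5, 2 mM MgCl2, 0.1 mg/mL BSA, mixture also holding 5 μM cGMP; 30 min, 30 °C. IC50 from inhibition vs log molar concentration curve; duplicate determinations averaged.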

Assay [5] concerns the target Phosphodiesterase 4 (Canis familiaris). Put plainly: Inhibition of phosphodiesterase PDE4 from canine kidney.
In assay [6] the test system is Rattus norvegicus. Briefly: Antihypertensive activity in spontaneously hypertensive rats at 25 mg/kg administered orally. It counts as functional. The note with it: route oral. The essentials:
as §1

Sequence of 3',5'-cyclic-nucleotide phosphodiesterase (A0A3Q1M1E8 1-1126): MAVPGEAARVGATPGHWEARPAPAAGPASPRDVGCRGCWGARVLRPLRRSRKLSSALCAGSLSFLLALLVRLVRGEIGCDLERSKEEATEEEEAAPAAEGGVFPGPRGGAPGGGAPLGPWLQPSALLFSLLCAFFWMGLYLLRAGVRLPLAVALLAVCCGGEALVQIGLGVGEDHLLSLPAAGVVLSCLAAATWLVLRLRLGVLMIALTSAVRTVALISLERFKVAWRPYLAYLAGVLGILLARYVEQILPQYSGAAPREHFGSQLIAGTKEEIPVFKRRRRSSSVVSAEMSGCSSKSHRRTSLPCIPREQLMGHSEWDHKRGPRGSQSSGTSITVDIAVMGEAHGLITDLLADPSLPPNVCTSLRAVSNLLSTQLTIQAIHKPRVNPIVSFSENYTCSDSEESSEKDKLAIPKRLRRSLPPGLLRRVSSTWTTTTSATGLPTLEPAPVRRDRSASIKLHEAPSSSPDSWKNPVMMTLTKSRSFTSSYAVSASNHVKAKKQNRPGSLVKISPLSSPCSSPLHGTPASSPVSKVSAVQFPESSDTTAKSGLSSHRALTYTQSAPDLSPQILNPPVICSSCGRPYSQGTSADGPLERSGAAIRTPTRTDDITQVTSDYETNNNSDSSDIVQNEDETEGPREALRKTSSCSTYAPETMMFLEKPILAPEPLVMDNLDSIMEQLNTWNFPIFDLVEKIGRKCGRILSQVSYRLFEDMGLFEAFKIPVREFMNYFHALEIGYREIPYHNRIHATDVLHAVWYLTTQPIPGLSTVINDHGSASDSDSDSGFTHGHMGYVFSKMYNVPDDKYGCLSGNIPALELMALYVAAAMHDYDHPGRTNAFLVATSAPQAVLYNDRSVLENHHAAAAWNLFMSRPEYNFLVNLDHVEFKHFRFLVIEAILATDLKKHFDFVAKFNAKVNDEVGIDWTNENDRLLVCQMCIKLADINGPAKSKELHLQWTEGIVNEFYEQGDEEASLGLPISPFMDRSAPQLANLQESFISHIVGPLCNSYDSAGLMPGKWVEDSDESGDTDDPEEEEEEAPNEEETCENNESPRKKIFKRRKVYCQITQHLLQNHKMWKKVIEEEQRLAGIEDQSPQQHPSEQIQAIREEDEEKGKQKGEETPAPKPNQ

As a reminder, the IC50 is the concentration that inhibits the measured activity by half. Read a low IC50 as higher potency. As for `Cc1n[nH]c2c1C(=O)N(C)C1=N[C@@H]3CCC[C@@H]3N12`, the IC50 in assay [1] is 2900 nM; in assay [2], over 100000 nM; on Phosphodiesterase 1, 18000 nM. For the same compound, the “Delta mmHg” value in the assay on Rattus norvegicus [3] is -7.

`CN1C(=O)c2c(nn(C)c2Cc2ccccc2)N2CC3(CCCC3)N=C12`: the IC50 in assay [4] is 11000 nM; in assay [1] it was 75 nM; in assay [2], 55000 nM; against Phosphodiesterase 1 it was 60 nM; in assay [5], 230 nM. For the same compound, the “Delta mmHg” value in the assay on Rattus norvegicus [3] is -33.

Regarding `CN1C(=O)c2c(nn(C)c2Cc2ccccc2)N2CC(C)(C)N=C12`, the IC50 in assay [1] is 140 nM; in assay [2], 42000 nM; against Phosphodiesterase 1, 18 nM.

Take `CN1C(=O)c2c(nn(Cc3ccccc3)c2-c2ccccc2)N2C1=N[C@@H]1CCC[C@@H]12`: the results for the IC50 (in assay [1]; in assay [2]; at Phosphodiesterase 1) were 2100 nM, 55000 nM and 540 nM, respectively. Also, the “Delta mmHg” value with Rattus norvegicus [3] is 1.

As for `CN1C(=O)c2c(nn(C)c2Cc2ccccc2)N2C1=N[C@@H]1CCC[C@@H]12`, the IC50 in assay [1] worked out at 100 nM; in assay [2] it was 80000 nM; on Phosphodiesterase 1, 55 nM. In addition, in the assay on Rattus norvegicus [3] (10 mg/kg), the “Delta mmHg” value was -26.

For the compound `CC(C)[C@@H]1CN2C(=N1)N(C)C(=O)c1c2nn(C)c1Cc1ccccc1`, the IC50 in assay [1] came to 100 nM; in assay [2] it was 90000 nM; at Phosphodiesterase 1, 20 nM.

As for `Cc1nn(Cc2ccccc2)c2c1C(=O)N(C)C1=N[C@@H]3CCC[C@@H]3N12`, the IC50 in assay [1] stood at 1000 nM; in assay [2], 50000 nM; on Phosphodiesterase 1, 2000 nM. In addition, the “Delta mmHg” value in the assay on Rattus norvegicus [3] is reported as -3.

On to `Cc1nc2c(n1Cc1ccccc1)C(=O)N(C)C1=N[C@@H]3CCC[C@@H]3N12`, for which the “Delta mmHg” value with Rattus norvegicus [3] is reported as -28.

Take `CN1C(=O)c2c(nn(C)c2Cc2ccccc2)N2C1=N[C@@H]1CCC[C@@H]12` (racemic): the IC50 is 140 nM in assay [1], 85000 nM in assay [2] and 160 nM at Phosphodiesterase 1. Besides, the “Delta mmHg” value in the assay on Rattus norvegicus [3] (10 mg/kg) is on record as -18.

Consider `CN1C(=O)c2c(Cc3ccccc3)nn(C)c2N2C1=N[C@@H]1CCC[C@@H]12` (racemic), for which the values for the IC50 (in assay [1]; in assay [2]; against Phosphodiesterase 1) were 400 nM, 29000 nM and 850 nM, respectively.

For `CN1C(=O)c2cnn(Cc3ccccc3)c2N2C1=N[C@@H]1CCC[C@@H]12` (racemic), the IC50 in assay [1] came out at 3100 nM; in assay [2], 55000 nM; on Phosphodiesterase 1 it was 29000 nM. The “Delta mmHg” value with Rattus norvegicus [6] was -14.

For the compound `CN1C(=O)c2c(Cc3ccccc3)n[nH]c2N2C1=N[C@@H]1CCC[C@@H]12` (racemic), the IC50 was 190 nM in assay [1], over 100000 nM in assay [2] and 1100 nM against Phosphodiesterase 1. The “Delta mmHg” value with Rattus norvegicus [6] is on record as -16.
